# Screens from PubChem.
# Sampled rows, rich in hits. Any-hit rate of the full collection: about 2%.
# T cruzi inh: blocks replication of Trypanosoma cruzi. T. cruzi beta-gal in NIH3T3, luminescence, 90 h. AID 1885. 1.4% of 300,000 active. inhibition, % (no concentration beside the values);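 active means mean inhibition across valid replicates above about 55%, limit read from the data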;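 further: signal also drops with host cell toxicity which is not excluded here; higher percent means less beta-gal luminescence so fewer parasites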
#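 Material: NIH/3T3 host cells with β-galactosidase reporter T. cruzi; Input: 5,000 host fibroblasts per well; Medium: DMEM, 2% fetal bovine serum; Compound: 50 nL DMSO compound solution per well; Schedule: 3 h host attachment, then at least 90 h co-culture; Detection: luminescent β-galactosidase signal after 60 min lysis.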
# AI-2 QS modul: modulators of Vibrio harveyi AI-2 quorum sensing system; 0.4% of 300,000 active; AID 2094; Vibrio harveyi JMH597 AI-2 luminescence/OD600 ratio, 9 h; stronger effect = lower value; strain lacks LuxN and CqsS sensors; 0 = neutral-control median; activity change, % at 7.5 µM; in the data active means activity change below about -75%, passing the limit was not always enough;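 further: luminescence divided by OD600 gain over 9 h not by final OD600 alone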
# HIF activator: HIF pathway transcriptional activation; activation, % at 7.5 µM (by protocol); 0.32% of 300,000 active; U2OS HRE-luciferase reporter, luminescence; normalized: DMSO 0%, desferrioxamine 100%; AID 1910;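 active means mean activation of at least 10% of the iron chelator positive control signal, with at least half of replicates also reaching 10%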
# ARNT TACC3 PPI: disruptors of human ARNT/TACC3 interaction. Q9Y6A5. AlphaScreen His-ARNT PAS-B/GST-TACC3 binding, luminescence; TACC3 fragment carries E629A point mutation. inhibition, % at 9.99 µM. 0.66% of 390,000 active. AID 623870;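 active means mean inhibition of replicates at least 50% and at least half of replicates each reaching 50%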
# Hits are given with their value; – = inactive; ? = inconclusive; · = not tested or not shown.
SMILES,T cruzi inh,AI-2 QS modul,HIF activator,ARNT TACC3 PPI
C#CC[N+](C)(C)CC#Cc1ccccc1,–,–,–,–
COCc1cc(C)nc(OCC(=O)N/N=C/c2ccccc2O)c1C#N,–,–,–,80.6
COCCCNC(=S)NNC(=O)c1csc(C)n1,–,–,–,57
O=C(N/N=C/c1ccc(O)c2ncccc12)c1cccc(Br)c1,60,–,–,–
O=C(Nc1nnc(-c2ccccc2Cl)o1)c1cccnc1,–,–,–,54
COc1ccc(NC(=O)Nc2ccc3c(c2)C(=O)N([C@@H](C)CO)C[C@H](C)[C@@H](CN(C)S(=O)(=O)c2cccs2)O3)cc1,·,·,·,–
Cc1cc(=O)n(-c2ccc(C(=O)O)cc2)[nH]1,–,–,–,50
C[C@H](CO)N1C[C@H](C)[C@H](CN(C)S(=O)(=O)c2ccccc2)Oc2ccc(NC(=O)CCN3CCOCC3)cc2C1=O,·,·,·,–
CC(C)C#Cc1cnc2c(c1)C(=O)N([C@@H](C)CO)C[C@H](C)[C@@H](CN(C)C(=O)Nc1ccccc1)O2,·,·,·,–
Oc1ccc(C=NNC(=S)Nc2ccc(F)cc2)c(O)c1,·,·,·,64.9
COc1ccc(CCNC(=O)CC(NC(=O)c2ccccc2Cl)c2ccccc2)cc1 (centres undefined),–,–,46,–
CCN(CC)CCC(=O)Nc1cccc2c1C(=O)c1ccccc1C2=O,56,–,26,–
CCc1nc(N2CCN(C(=O)c3ccccc3)CC2)c2c3c(sc2n1)CCCC3,–,–,–,–
CCC(=O)N[C@H]1CC[C@@H](CCNC(=O)Nc2ccc(F)cc2)O[C@H]1CO,·,·,·,–
Cc1nn(C(C)C(=O)N2CCCC2)c(=O)c2nn(-c3ccccc3)c(C)c12 (centres undefined),55.8,–,–,–
COc1cccc(S(=O)(=O)Nc2ccc3c(c2)C(=O)N(C)[C@@H]2CC[C@H](CC(=O)O)O[C@@H]2CO3)c1,·,·,·,–
O=[N+]([O-])c1ccc(O)c2ncccc12,74,?,–,56
CNc1nc(N/N=C/c2cc3c(cc2[N+](=O)[O-])OCO3)nc(Nc2ccccc2)n1,72,–,–,–
CCc1nnc(NC(=O)C2CCN(C(=O)c3ccco3)CC2)s1,–,–,–,·
CCc1ccc2[nH]c(=O)c(CN(Cc3ccccc3)C(=O)Nc3ccccc3OC)cc2c1,66,–,–,–
O=C(O)c1ccccc1C(=O)Nc1cc(-c2ccccc2)[nH]n1,–,–,–,–
COc1ccc(C2CC(c3cccs3)=NN2C(=O)CCl)cc1OC (centres undefined),62,–,–,·
CO[C@H]1CN(C)C(=O)c2cc(NC(=O)Nc3ccccc3F)ccc2OC[C@H](C)N(C(C)=O)C[C@@H]1C,·,·,·,–
COc1ccc(CNC(=O)CN(CC2CCCO2)C(=O)CNS(=O)(=O)c2ccc(C)cc2)cc1 (centres undefined),–,–,27,–
CO[C@H]1CN(C)C(=O)c2ccc(NC(=O)c3ccc(Oc4ccccc4)cc3)cc2OC[C@H](C)NC[C@H]1C,·,·,·,–
SMILES,T cruzi inh,AI-2 QS modul,HIF activator,ARNT TACC3 PPI
COc1ccccc1/C=N\NC(=O)c1c(C)nc2ccc(Cl)cn12,–,–,–,–
C[C@@H]1CN([C@@H](C)CO)C(=O)c2cc(NS(C)(=O)=O)ccc2O[C@@H](C)CCCCO[C@@H]1CN(C)C,·,·,·,–
COc1ccc(C2C(C(=O)c3ccccc3)=C(C)Nc3nc4ccccc4n32)cc1OC (centres undefined),?,–,–,–
CCC(C)c1ccccc1NC(=O)c1cc2cccc([N+](=O)[O-])c2[nH]1 (centres undefined),65,·,–,·
O=C(NCC1CCCO1)C(c1cccs1)N(Cc1ccccc1Cl)C(=O)c1ccc(-c2ccccc2)[nH]1 (centres undefined),74,–,–,–
O=C(/C=C/c1ccccc1Cl)NCCc1ccccc1,–,–,–,–
O=C(Nc1cccnc1)c1ccc([N+](=O)[O-])o1,–,-108,–,–
O=C(Nc1nc2c(F)cc(F)cc2s1)C1CCN(C(=O)c2ccc(F)cc2)CC1,–,–,–,–
COc1ccccc1/C=N/NC(=O)c1c(-c2ccccc2)noc1C,–,–,–,–
CCN1CCN(c2cc(C)c3cc(NC(=O)Cc4ccccc4OC)ccc3n2)CC1,70.6,–,–,–
Cc1ccc(C(=O)NCc2ccccc2)cc1Br,–,-77,–,–
COc1ccc(NC(=O)N2C[C@@H](O)COC[C@H]3O[C@@H](CC(=O)NCc4ccncn4)CC[C@@H]32)cc1,·,·,·,–
